This note sets out measurements from ChEMBL document CHEMBL5055621, “Synthesis and Characterization of the Novel Rodent-Active and CNS-Penetrant P2X7 Receptor Antagonist Lu AF27139” (J Med Chem, 2021).

pIC50: −log10 of the molar value.

Data set [1] deals with Rattus norvegicus. In words: Toxicity in Sprague-Dawley rat assessed as histological changes up to 150 mg/kg, po by 7 days exploratory toxicology study. The format is organism-based. Conditions: in vivo, 168 h, time 7 day; call rule not given here. An outline of the steps: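 Exploratory 7-day repeat oral toxicity study in male and female rats at doses from 3 up to 150 mg/kg po. Endpoints were macroscopic pathology, histology and hematology.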

The nature of data set [2]: Free plasma concentration in rat at 3 mg/kg, po after 2 hrs by ex vivo equilibrium dialysis. The format is ADME, organism-based. The procedure, abridged:
(§1)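 Male Sprague–Dawley rats were dosed orally at 1–100 mg/kg, and total plasma concentration was measured at 1 and 2 h. This was multiplied by fraction unbound from ex vivo equilibrium dialysis; mean ± SEM, n = 3 animals.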

The next data set has as its target T1, P2X purinoceptor 7 (Mus musculus, UniProt Q9Z1M0).
T1 sequence (Q9Z1M0 whole entry): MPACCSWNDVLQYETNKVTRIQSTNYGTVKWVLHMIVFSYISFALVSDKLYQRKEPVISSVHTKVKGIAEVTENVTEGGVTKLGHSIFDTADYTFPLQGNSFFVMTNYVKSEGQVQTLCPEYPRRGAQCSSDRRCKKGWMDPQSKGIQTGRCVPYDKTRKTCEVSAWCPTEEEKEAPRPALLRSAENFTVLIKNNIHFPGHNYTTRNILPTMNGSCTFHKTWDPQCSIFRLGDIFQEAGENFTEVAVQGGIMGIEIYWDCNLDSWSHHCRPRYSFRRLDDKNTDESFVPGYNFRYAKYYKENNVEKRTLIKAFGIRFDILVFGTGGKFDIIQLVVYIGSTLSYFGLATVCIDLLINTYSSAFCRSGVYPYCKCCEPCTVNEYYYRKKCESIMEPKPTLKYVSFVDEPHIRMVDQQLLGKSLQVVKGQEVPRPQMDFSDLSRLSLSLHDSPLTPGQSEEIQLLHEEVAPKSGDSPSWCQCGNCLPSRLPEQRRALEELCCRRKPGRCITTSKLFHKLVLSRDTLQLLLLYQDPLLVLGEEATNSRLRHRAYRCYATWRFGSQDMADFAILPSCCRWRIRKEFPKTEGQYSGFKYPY
Description: Antagonist activity at mouse P2X7 receptor expressed in HEK293 cells assessed as inhibition of BzATP-induced calcium-flux measured after 60 mins by FLIPR analysis. The data set is classed as cell-based. An outline of the steps: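 Stable rat or mouse P2X7 HEK293 cells in HBSS/20 mM HEPES/2.5 mM probenecid/0.05% BSA, pH 7.4, were loaded with Fluo-4 NW (37 °C 30 min, RT 30 min). After 30 min at RT, calcium fluorescence was read by FLIPR; n ≥ 3.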

Data set [3] has as its system Rattus norvegicus. In words: Reduction in LPS/BzATP-induced IL-1beta release in icv dosed Sprague-Dawley rat frontal cortex assessed as minimal effective dose pretreated 1 hr before BzATP stimulus. Conditions: read-out: MED. The format is functional. An outline of the steps: (§2)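 Rats and mice with frontal cortex microdialysis probes and a lateral ventricle cannula received icv LPS (rat 3 μg/5 μL; mouse 0.1 μg/3 μL), and 1 h later oral compound in 20% HP-β-cyclodextrin. BzATP icv (rat 50 μg; mouse 5 μg) followed 1 h later.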

Data set [4] in a line: Tmax in female mouse at 100 mg/kg, po after 14 days. The conditions noted are these: in vivo.
Data set [5] is described as follows: Inhibition of BzATP-induced current in rat primary microglia cells measured after repeated BzATP treatment at -60 mV at 10 nM by whole cell patch clamp assay relative to control. The data set is classed as functional. The procedure, abridged:
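Rat primary microglia were whole-cell patch-clamped at −60 mV (external pH 7.4 with 1.8 mM CaCl2; CsCl/EGTA internal pH 7.2). Currents came from 10 s applications of 300 μM BzATP, applied repeatedly. Compound was applied by gravity via capillary for 60 s, and inhibition was taken relative to the control response.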

Data set [6] in a line: Apparent permeability across apical to basolateral side in MDCK-MDR1 cells by LC-MS/MS analysis. Conditions: dog.
Data set [7] is described as follows: Free plasma concentration in rat at 100 mg/kg, po after 1 hr by ex vivo equilibrium dialysis. The data set is classed as ADME, organism-based. An outline of the steps: as §1
The target of the next data set is T2, Cytochrome P450 2B6 (Homo sapiens, UniProt P20813).
T2 sequence (P20813 whole entry): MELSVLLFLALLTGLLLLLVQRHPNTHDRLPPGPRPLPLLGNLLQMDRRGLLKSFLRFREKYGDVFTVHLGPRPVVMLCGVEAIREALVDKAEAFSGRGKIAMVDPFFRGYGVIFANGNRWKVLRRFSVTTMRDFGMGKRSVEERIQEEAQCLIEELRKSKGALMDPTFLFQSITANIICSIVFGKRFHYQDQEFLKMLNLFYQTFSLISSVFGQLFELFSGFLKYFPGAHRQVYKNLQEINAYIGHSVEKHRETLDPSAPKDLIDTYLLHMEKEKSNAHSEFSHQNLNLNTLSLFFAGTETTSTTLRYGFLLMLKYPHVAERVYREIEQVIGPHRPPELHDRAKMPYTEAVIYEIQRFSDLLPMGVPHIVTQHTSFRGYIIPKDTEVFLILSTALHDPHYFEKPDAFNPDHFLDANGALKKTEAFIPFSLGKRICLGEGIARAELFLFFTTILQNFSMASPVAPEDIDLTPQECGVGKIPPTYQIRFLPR
In words: Time dependent inhibition of CYP2B6 (unknown origin) upto 25 uM. The format is ADME.

Data set [8] is described as follows: Reduction in LPS/BzATP-induced IL-1beta release in icv dosed C57BL/6NCrl mouse frontal cortex assessed as minimal effective dose pretreated 1 hr before BzATP stimulus. The data set is classed as functional. The conditions noted are these: read-out: MED. The procedure, abridged:
as §2

For another data set, the target named is hERG (KCNH2) (Homo sapiens, UniProt Q12809). Description: Inhibition of human ERG at 30 uM. An outline of the steps: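 hERG channel inhibition was measured at 30 μM.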
The next data set addresses T3, Cytochrome P450 2C8 (Homo sapiens, UniProt P10632).
T3 sequence (P10632 whole entry): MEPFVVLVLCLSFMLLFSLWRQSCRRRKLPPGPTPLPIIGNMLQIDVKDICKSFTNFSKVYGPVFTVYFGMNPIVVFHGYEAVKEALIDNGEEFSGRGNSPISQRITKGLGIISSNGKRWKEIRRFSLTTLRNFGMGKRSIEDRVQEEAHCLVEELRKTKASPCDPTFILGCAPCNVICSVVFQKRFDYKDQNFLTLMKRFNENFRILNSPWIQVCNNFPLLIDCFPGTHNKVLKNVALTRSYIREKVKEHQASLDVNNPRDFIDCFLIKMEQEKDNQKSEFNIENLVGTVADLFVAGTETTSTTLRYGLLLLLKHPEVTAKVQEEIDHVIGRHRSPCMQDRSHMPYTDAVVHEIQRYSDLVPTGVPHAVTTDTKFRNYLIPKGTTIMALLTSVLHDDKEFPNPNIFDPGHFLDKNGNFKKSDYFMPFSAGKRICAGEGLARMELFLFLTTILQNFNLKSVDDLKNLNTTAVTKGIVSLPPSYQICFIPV
In words: Inhibition of CYP2C8 (unknown origin) upto 25 uM. The format is ADME.

For the next data set, the target named is Cytochrome P450 3A4 (Homo sapiens, UniProt P08684). Description: Time dependent inhibition of CYP3A4 (unknown origin) upto 25 uM. The data set is classed as ADME.
Cytochrome P450 3A4, sequence (P08684 whole entry): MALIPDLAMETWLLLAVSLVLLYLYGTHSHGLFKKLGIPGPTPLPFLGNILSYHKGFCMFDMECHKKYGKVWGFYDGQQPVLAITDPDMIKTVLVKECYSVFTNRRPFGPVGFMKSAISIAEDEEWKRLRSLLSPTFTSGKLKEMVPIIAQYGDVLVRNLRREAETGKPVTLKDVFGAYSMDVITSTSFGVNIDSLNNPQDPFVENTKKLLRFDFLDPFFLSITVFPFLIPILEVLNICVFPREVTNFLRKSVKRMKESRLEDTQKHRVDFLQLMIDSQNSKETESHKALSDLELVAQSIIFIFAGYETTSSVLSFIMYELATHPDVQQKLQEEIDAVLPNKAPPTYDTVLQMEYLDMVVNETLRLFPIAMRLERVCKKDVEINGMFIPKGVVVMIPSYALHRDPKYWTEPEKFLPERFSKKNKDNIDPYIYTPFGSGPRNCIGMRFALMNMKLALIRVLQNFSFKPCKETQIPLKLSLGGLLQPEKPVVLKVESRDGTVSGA

hERG (KCNH2), sequence (Q12809 whole entry): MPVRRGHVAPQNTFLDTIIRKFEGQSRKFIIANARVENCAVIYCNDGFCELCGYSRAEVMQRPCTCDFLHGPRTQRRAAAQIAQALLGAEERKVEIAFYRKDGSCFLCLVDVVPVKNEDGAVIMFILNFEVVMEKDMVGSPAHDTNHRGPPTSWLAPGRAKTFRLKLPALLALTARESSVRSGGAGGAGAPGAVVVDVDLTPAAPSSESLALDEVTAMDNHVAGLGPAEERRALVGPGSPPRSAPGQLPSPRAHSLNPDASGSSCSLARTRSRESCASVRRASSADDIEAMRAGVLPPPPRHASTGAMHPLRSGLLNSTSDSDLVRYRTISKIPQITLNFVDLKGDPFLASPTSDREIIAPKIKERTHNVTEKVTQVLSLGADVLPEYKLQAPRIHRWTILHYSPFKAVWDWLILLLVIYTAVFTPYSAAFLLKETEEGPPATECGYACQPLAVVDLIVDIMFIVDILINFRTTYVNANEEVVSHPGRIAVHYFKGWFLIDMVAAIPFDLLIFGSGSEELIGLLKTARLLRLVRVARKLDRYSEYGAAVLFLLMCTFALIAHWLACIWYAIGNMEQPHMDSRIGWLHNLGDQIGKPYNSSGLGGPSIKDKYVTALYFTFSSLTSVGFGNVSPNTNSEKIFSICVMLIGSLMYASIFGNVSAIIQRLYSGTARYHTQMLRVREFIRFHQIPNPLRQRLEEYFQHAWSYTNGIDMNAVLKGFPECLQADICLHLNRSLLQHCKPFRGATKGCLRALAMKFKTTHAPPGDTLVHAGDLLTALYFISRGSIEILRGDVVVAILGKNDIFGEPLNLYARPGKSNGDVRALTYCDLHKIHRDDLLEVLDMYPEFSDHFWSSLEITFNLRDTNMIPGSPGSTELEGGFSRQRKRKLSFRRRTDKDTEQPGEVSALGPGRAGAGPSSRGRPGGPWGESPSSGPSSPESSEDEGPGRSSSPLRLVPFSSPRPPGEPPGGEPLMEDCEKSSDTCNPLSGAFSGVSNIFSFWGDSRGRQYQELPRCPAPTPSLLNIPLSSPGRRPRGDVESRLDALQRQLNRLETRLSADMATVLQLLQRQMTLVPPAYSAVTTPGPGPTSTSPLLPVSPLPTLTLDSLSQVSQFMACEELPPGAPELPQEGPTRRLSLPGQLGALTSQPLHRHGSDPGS

Regarding `O=C(NC[C@H](c1ccc(Cl)cc1)N1CCOCC1)c1sc(-c2ncccn2)nc1C(F)(F)F`, the Activity entry in the data set with Rattus norvegicus [1] is recorded as “Non-Toxic”. In addition, the “Cp(f)” value in data set [2] came to 91.4 nM; in data set [7], 1460 nM. The pIC50 at P2X purinoceptor 7 is 7.66. Moreover, the minimal effective dose with Rattus norvegicus [3] came out at 3 mg/kg; in [8] it was 10 mg/kg. In addition, the Tmax in data set [4] stood at 1 h. The molecule also came in with an inhibition at 0.01 µM in [5] of 31%. Also, the Papp A:B in data set [6] is 15 ×10⁻⁶ cm/s. For the same molecule, the TDI entry on Cytochrome P450 2B6 and on Cytochrome P450 3A4 was “Not Active” throughout. Further, the inhibition at 30 µM at hERG (KCNH2) is 44%. For the same molecule, the “inhibition (INH)” value on Cytochrome P450 2C8 is recorded as “Not Active”.
